Experimental data reported in ChEMBL document CHEMBL1144785, “Antiplasmodial triterpenoids from Ekebergia capensis” (J Nat Prod, 2008).
Active and inactive are the calls of the source. The rule behind the calls is not given here.

Tests used:
Plasmodium falciparum [1] = assay: Antiplasmodial activity against chloroquine-susceptible Plasmodium falciparum FCR3; type: functional, organism-based
Procedure, shortened: (§1)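 Synchronous cultures in RPMI 1640 with 10% human serum, 25 mM HEPES (pH 7.2), hypoxanthine and 2% hematocrit type O+ RBCs, under 5% CO2/5% O2/90% N2 at 37 °C. DMSO stocks were serially diluted 2-fold and added to infected RBCs at 0.5% parasitemia, then incubated 52 h. Ring forms on Giemsa smears were counted against controls. Single assay per concentration; IC50 by probit.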

Plasmodium falciparum [2] = assay: Antiplasmodial activity against chloroquine-resistant Plasmodium falciparum K1; type: functional, organism-based; procedure, shortened: as §1
Plasmodium berghei [3] = assay: Antimalarial activity in Plasmodium berghei NK65 infected ICR mice (Mus musculus) as reduced parasitemia at 250 mg/kg/day peroral dose for 4 days; type: functional; parameters: scale not given: the % may be the effect or the level left; settings: route oral
Procedure, shortened: (§2)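 Peters 4-day suppressive test in 7-week-old outbred SPF male ICR mice, five per group. Mice infected i.p. with 10^5 P. berghei NK65-parasitized erythrocytes taken from donor mice. Compound dissolved in DMSO and diluted with distilled water (final DMSO below 0.2%). Given orally by metal catheter once daily for 4 days, first dose 2–4 h p.i.; controls received distilled water. Day-4 Giemsa tail-blood smears scored microscopically; suppression calculated against controls.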

Plasmodium berghei [4] = assay: Antimalarial activity in […] NK65 infected ICR mice (Mus musculus) as reduced parasitemia at 500 mg/kg/day peroral dose after 4 days; type: functional; parameters: scale not given: the % may be the effect or the level left; settings: route oral
Procedure, shortened: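 Male ICR mice, 7 weeks old, were infected ip with 10^5 P. berghei NK65-parasitized erythrocytes from donor mice, five per group. Dosing began 2–4 h p.i., given orally by metal catheter once daily for 4 days. Compound was in DMSO diluted with distilled water (final DMSO <0.2%); controls got water. On day 4, tail-vein Giemsa smears gave parasitemia; suppression was calculated versus control.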

Plasmodium berghei [5] = assay: Antimalarial activity in Plasmodium berghei NK65 infected ICR mice (Mus musculus) as reduced parasitemia at 100 mg/kg/day peroral dose for 4 days; type: functional; parameters: scale not given: the % may be the effect or the level left; procedure, shortened: as §2

SMILES | IC50 (Plasmodium falciparum [1]) [µM] | IC50 (Plasmodium falciparum [2]) [µM] | Activity (Plasmodium berghei [3]) [%] | Activity (Plasmodium berghei [4]) [%] | Activity (Plasmodium berghei [5]; route oral) [%] | Activity (Plasmodium berghei [5])
CC(=O)OC[C@](C)(O)[C@H](O)CC/C(C)=C/CC/C(C)=C/CC/C=C(\C)CC/C=C(\C)CC[C@@H](O)C(C)(C)O [EKEBERIN D5] | 55 | 137 | – | – | – | –
CC(=O)OC[C@](C)(O)[C@@H](CC/C(C)=C/CC/C(C)=C/CC/C=C(\C)CC/C=C(\C)CC[C@@H](O)C(C)(C)O)OC(C)=O | 113 | 97 | – | – | – | –
C/C(=C\CC/C=C(\C)CC/C=C(\C)CC[C@@H](O)C(C)(C)O)CC/C=C(\C)CC[C@@H](O)C(C)(C)O | 55 | 59 | 26.5 | 20.5 | 26.5 | –
CC1(C)C(=O)C=C[C@]2(C)[C@H]3CC[C@@]4(C)[C@H](c5ccco5)OC(=O)[C@H]5O[C@]54[C@]3(C)C(=O)C[C@@H]12 | 6 | – | – | – | – | –
C/C(=C\CC/C=C(\C)CC/C=C(\C)CC[C@@H](O)[C@@](C)(O)CO)CC/C=C(\C)CC[C@@H](O)C(C)(C)O | 18 | 7 | 41.2 | 52.9 | – | inactive
C/C(=C\CC/C=C(\C)CC[C@@H](O)[C@]1(C)CC[C@H](C(C)(C)O)O1)CC[C@@H](O)[C@]1(C)CC[C@H](C(C)(C)O)O1 [EKEBERIN D4] | 40 | – | – | – | – | –
